Assays:
[1] = molecular target: Cyclin-dependent kinase 4/cyclin D1 (Homo sapiens) (UniProt P11802+P24385); assay: Inhibition of wild-type human full length CDK4/cyclinD1 (M1 to E303 residues) expressed in HEK293 cells assessed as residual activity at 1000 nM after 30 mins by Kinomescan method relative to control; format: cell-based
Summary of the method: (§1)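 Single-point screen at a fixed 1 µM, run within a 456-kinase DiscoveRx KINOMEscan panel. Each kinase's read-out is Percent Control, i.e. signal relative to a control without compound. Hits were scored by a Percent Control < 35 cut-off, and an S(35) selectivity score was calculated across the non-mutant kinases.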

[2] = test system: Phosphatidylinositol 4,5-bisphosphate 3-kinase catalytic subunit alpha isoform (Homo sapiens), P42336 [C420R]; assay: Inhibition of human partial length PIK3CA C420R mutant (R108 to N1068 residues) expressed in HEK293 cells assessed as residual activity at 1000 nM after 30 mins by Kinomescan method relative to control; format: cell-based
Summary of the method: (§2)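 KINOMEscan binding panel of 456 kinases, with the test compound at a single concentration of 1 µM. Read-out is Percent Control.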

[3] = molecular target: Ribosomal protein S6 kinase alpha-2 (Homo sapiens) (UniProt Q15349); assay: Inhibition of wild-type human partial length N-terminal RSK2 kinase domain 1 (M1 to D394 residues) expressed in HEK293 cells assessed as residual activity at 1000 nM after 30 mins by Kinomescan method relative to control; format: cell-based
[4] = molecular target: Serine/threonine-protein kinase Nek9 (Homo sapiens) (UniProt Q8TD19); assay: Inhibition of wild-type human partial length NEK9 (P32 to R328 residues) expressed in Escherichia coli BL21 assessed as residual activity at 1000 nM after 30 mins by Kinomescan method relative to control
[5] = test system: Epidermal growth factor receptor (Homo sapiens), P00533 [UNDEFINED MUTATION]; assay: Inhibition of human partial length EGFR E746-A750del mutant expressed in Escherichia coli BL21 assessed as residual activity at 1000 nM after 30 mins by Kinomescan method relative to control; summary of the method: as §2
[6] = molecular target: Calcium/calmodulin-dependent protein kinase type 1B (Homo sapiens) (UniProt Q6P2M8); assay: Inhibition of wild-type human partial length CAMK1B (W9 to A311 residues) expressed in HEK293 cells assessed as residual activity at 1000 nM after 30 mins by Kinomescan method relative to control; format: cell-based
[7] = molecular target: Tyrosine-protein kinase ITK/TSK (Homo sapiens) (UniProt Q08881); assay: Inhibition of wild-type human partial length ITK (R335 to L620 residues) expressed in Escherichia coli BL21 assessed as residual activity at 1000 nM after 30 mins by Kinomescan method relative to control
[8] = molecular target: Interferon-induced, double-stranded RNA-activated protein kinase (Homo sapiens) (UniProt P19525); assay: Inhibition of wild-type human partial length PRKR (F247 to C551 residues) expressed in Escherichia coli BL21 assessed as residual activity at 1000 nM after 30 mins by Kinomescan method relative to control
[9] = molecular target: Serine/threonine-protein kinase TBK1 (Homo sapiens) (UniProt Q9UHD2); assay: Inhibition of wild-type human full length TBK1 (M1 to L729 residues) expressed in HEK293 cells assessed as residual activity at 1000 nM after 30 mins by Kinomescan method relative to control; format: cell-based
[10] = test system: Receptor-type tyrosine-protein kinase FLT3 (Homo sapiens), P36888 [N841I]; assay: Inhibition of human partial length FLT3 N841I mutant (V592 to Y969 residues) expressed in Escherichia coli BL21 assessed as residual activity at 1000 nM after 30 mins by Kinomescan method relative to control; summary of the method: as §2
[11] = molecular target: Casein kinase II subunit alpha (Homo sapiens) (UniProt P68400); assay: Inhibition of wild-type human full length CSNK2A1 (M1 to Q391 residues) expressed in HEK293 cells assessed as residual activity at 1000 nM after 30 mins by Kinomescan method relative to control; format: cell-based; summary of the method: as §1
[12] = molecular target: Protein-tyrosine kinase 6 (Homo sapiens) (UniProt Q13882); assay: Inhibition of wild-type human partial length BRK (L166 to T451 residues) expressed in Escherichia coli BL21 assessed as residual activity at 1000 nM after 30 mins by Kinomescan method relative to control
[13] = molecular target: Serine/threonine-protein kinase 24 (Homo sapiens) (UniProt Q9Y6E0); assay: Inhibition of wild-type human partial length MST3 (A30 to S311 residues) expressed in Escherichia coli BL21 assessed as residual activity at 1000 nM after 30 mins by Kinomescan method relative to control
[14] = molecular target: Cyclin-dependent kinase 7 (Homo sapiens) (UniProt P50613); assay: Inhibition of wild-type human full length CDK7 (M1 to L344 residues) expressed in HEK293 cells assessed as residual activity at 1000 nM after 30 mins by Kinomescan method relative to control; format: cell-based; summary of the method: as §1
[15] = molecular target: Serine/threonine-protein kinase B-raf (Homo sapiens) (UniProt P15056); assay: Inhibition of wild-type human partial length BRAF (S429 to E741 residues) expressed in HEK293 cells assessed as residual activity at 1000 nM after 30 mins by Kinomescan method relative to control; format: cell-based
[16] = molecular target: Dual specificity tyrosine-phosphorylation-regulated kinase 1A (Homo sapiens) (UniProt Q13627); assay: Inhibition of wild-type human partial length DYRK1A (H129 to S509 residues) expressed in HEK293 cells assessed as residual activity at 1000 nM after 30 mins by Kinomescan method relative to control; format: cell-based
[17] = test system: Epidermal growth factor receptor (Homo sapiens), P00533 [UNDEFINED MUTATION]; assay: Inhibition of human partial length EGFR S752-I759del mutant expressed in Escherichia coli BL21 assessed as residual activity at 1000 nM after 30 mins by Kinomescan method relative to control; summary of the method: as §2
[18] = molecular target: Myosin light chain kinase, smooth muscle (Homo sapiens) (UniProt Q15746); assay: Inhibition of wild-type human full length MYLK (M854 to E1845 residues) expressed in HEK293 cells assessed as residual activity at 1000 nM after 30 mins by Kinomescan method relative to control; format: cell-based
Summary of the method: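 Single-concentration screen at 1 µM across a 456-kinase KINOMEscan panel. The read-out is Percent Control for each kinase.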

[19] = molecular target: Fibroblast growth factor receptor 4 (Homo sapiens, UniProt P22455); assay: Inhibition of wild-type human partial length FGFR4 (G402 to E713 residues) expressed in Escherichia coli BL21 assessed as residual activity at 1000 nM after 30 mins by Kinomescan method relative to control
[20] = molecular target: Serine/threonine-protein kinase MAK (Homo sapiens) (UniProt P20794); assay: Inhibition of wild-type human partial length MAK (M1 to P314 residues) expressed in Escherichia coli BL21 assessed as residual activity at 1000 nM after 30 mins by Kinomescan method relative to control
[21] = molecular target: Discoidin domain-containing receptor 2 (Homo sapiens) (UniProt Q16832); assay: Inhibition of wild-type human partial length DDR2 (V555 to E855 residues) expressed in HEK293 cells assessed as residual activity at 1000 nM after 30 mins by Kinomescan method relative to control; format: cell-based

Chain of Epidermal growth factor receptor (Homo sapiens), P00533 [UNDEFINED MUTATION] (P00533 whole entry, looked up, stated change not applied, the tested form may be a part): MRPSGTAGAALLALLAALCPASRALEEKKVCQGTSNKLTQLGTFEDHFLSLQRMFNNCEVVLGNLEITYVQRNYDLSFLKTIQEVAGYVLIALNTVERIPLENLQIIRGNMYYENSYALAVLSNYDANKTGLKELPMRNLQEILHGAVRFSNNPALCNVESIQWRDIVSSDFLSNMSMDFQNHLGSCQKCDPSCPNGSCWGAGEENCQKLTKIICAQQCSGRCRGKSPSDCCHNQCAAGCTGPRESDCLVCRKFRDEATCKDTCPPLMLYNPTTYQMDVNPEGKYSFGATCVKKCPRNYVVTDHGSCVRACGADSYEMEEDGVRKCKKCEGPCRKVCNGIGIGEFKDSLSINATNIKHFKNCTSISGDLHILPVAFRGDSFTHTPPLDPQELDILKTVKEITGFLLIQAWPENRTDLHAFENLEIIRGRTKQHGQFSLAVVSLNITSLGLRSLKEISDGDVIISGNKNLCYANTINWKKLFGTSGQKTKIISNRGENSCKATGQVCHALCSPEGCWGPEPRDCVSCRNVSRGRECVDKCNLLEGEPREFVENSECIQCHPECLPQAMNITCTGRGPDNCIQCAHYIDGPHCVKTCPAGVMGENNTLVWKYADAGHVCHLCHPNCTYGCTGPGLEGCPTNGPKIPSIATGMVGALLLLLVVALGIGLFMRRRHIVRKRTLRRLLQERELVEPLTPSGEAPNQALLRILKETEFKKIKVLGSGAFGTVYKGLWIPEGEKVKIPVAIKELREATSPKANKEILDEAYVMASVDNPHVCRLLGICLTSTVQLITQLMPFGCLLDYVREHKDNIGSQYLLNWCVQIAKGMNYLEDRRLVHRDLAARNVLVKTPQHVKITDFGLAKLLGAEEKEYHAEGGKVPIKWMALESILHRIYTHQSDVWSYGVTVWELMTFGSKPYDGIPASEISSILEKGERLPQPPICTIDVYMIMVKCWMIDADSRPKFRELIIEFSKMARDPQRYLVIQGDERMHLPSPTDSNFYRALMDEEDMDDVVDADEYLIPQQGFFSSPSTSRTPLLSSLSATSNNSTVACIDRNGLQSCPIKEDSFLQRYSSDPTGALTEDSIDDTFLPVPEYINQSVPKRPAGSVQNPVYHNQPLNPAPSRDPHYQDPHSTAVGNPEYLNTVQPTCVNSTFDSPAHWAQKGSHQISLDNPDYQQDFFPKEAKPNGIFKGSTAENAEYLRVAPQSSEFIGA
Chain of Protein-tyrosine kinase 6 (Homo sapiens) (Q13882 whole entry, looked up, the tested form may be a part): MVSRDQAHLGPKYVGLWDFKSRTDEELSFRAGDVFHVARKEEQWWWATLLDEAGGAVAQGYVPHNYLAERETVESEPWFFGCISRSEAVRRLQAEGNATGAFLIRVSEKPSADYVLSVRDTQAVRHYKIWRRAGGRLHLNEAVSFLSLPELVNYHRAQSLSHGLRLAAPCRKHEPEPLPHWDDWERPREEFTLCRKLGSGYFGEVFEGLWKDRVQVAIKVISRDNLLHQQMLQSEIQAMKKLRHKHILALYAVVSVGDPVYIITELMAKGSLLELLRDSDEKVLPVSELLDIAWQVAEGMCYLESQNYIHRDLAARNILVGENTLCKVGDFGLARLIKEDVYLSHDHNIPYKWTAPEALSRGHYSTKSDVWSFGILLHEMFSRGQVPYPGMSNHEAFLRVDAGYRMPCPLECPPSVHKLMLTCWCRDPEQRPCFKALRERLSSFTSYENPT
Chain of Cyclin-dependent kinase 7 (Homo sapiens) (P50613 whole entry, the tested form may be a part): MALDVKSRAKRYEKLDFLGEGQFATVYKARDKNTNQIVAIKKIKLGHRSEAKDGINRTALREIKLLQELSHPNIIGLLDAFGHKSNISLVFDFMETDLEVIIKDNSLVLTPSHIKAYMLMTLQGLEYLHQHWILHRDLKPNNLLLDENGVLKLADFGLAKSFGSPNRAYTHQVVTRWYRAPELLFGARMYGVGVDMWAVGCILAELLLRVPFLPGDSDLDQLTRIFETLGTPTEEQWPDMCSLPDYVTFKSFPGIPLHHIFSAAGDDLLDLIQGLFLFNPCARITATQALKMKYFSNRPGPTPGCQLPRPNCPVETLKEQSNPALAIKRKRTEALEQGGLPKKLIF
Chain of Calcium/calmodulin-dependent protein kinase type 1B (Homo sapiens) (Q6P2M8 whole entry, the tested form may be a part): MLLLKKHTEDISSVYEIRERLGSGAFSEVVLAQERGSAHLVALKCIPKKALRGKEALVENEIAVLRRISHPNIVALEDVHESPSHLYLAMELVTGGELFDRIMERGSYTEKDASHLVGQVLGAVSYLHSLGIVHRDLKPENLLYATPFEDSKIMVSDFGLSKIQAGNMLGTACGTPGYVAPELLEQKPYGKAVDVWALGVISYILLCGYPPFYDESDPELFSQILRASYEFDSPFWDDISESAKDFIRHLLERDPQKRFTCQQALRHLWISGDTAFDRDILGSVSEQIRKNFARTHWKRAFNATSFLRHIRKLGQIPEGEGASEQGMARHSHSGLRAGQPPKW
Chain of Serine/threonine-protein kinase 24 (Homo sapiens) (Q9Y6E0 whole entry, looked up, the tested form may be a part): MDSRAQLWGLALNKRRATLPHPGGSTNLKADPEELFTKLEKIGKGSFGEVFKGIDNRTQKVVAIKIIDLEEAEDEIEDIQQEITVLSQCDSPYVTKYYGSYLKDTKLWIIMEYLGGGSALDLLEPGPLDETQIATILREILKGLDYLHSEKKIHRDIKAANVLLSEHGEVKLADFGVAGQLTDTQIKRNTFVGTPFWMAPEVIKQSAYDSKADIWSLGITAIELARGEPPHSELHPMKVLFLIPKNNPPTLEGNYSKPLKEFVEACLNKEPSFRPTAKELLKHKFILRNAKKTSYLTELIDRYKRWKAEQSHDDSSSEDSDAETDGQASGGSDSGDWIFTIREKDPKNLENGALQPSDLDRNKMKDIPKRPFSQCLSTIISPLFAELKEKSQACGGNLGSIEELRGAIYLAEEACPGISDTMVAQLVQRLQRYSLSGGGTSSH
Chain of Serine/threonine-protein kinase MAK (Homo sapiens) (P20794 whole entry, the tested form may be a part): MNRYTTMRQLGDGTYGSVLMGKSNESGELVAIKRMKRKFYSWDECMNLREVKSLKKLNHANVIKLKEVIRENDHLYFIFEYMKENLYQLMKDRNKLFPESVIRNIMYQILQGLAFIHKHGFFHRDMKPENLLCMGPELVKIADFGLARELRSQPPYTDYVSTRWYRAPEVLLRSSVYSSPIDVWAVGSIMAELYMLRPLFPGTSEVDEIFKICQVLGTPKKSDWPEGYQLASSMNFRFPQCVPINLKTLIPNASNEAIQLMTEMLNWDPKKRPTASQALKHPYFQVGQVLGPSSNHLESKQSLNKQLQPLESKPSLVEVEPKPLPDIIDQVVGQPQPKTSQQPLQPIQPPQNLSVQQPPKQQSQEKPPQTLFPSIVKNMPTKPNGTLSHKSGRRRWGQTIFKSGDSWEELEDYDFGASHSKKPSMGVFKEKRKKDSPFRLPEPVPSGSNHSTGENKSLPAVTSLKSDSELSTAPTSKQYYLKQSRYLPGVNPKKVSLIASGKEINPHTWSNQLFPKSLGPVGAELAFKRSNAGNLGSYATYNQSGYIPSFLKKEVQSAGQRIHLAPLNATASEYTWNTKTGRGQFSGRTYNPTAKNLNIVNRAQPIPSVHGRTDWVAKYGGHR
Chain of Serine/threonine-protein kinase B-raf (Homo sapiens) (P15056 whole entry, the tested form may be a part): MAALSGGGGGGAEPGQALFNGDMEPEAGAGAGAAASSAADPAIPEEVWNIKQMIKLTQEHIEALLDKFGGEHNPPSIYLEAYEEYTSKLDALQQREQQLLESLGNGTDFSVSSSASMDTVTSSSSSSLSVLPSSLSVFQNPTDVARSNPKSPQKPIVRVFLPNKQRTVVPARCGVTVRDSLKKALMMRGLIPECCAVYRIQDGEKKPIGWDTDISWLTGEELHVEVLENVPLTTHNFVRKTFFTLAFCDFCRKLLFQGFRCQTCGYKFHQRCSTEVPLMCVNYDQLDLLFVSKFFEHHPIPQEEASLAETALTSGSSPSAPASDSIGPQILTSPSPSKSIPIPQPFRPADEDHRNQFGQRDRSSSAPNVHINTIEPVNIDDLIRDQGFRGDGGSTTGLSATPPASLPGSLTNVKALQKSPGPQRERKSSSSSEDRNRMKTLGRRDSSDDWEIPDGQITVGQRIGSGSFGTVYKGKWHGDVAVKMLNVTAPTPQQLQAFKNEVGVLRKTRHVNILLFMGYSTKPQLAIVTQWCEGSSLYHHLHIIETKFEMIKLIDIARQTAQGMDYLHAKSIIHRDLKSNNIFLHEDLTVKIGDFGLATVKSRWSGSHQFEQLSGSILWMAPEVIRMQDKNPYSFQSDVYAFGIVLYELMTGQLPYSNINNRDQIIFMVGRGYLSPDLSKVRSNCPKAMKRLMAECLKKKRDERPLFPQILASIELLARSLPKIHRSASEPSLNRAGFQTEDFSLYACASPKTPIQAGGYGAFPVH
Chain of Interferon-induced, double-stranded RNA-activated protein kinase (Homo sapiens) (P19525 whole entry, the tested form may be a part): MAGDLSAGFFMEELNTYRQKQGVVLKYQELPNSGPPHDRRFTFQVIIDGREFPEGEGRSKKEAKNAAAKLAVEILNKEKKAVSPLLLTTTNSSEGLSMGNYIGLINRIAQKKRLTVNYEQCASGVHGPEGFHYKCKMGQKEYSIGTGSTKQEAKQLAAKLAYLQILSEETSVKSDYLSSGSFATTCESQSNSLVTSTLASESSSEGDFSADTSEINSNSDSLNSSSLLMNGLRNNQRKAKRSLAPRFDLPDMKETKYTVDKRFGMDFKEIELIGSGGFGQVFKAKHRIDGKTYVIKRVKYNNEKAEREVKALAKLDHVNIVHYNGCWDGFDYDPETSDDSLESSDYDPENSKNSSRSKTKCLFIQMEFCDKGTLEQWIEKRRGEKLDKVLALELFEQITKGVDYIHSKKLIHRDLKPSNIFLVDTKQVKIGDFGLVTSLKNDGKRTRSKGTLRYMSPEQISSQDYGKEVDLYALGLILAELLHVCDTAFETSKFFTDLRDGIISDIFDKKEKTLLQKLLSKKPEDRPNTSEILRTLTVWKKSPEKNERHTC

**Q.** COc1cc(OC)c(Cl)c(N2Cc3cnc(Nc4ccc(F)cc4)nc3N(C3CCN(C(=O)/C=C/CN(C)C)CC3)C2=O)c1Cl was tested. Which Activity [1] did it give?
**A.** 100%

**Q.** What about the Activity [2] of the same molecule?
**A.** 100%

**Q.** What about the Activity [3] of the same molecule?
**A.** 89%

**Q.** What about the Activity [4] of the same molecule?
**A.** 100%

**Q.** And the Activity [5]?
**A.** 100%

**Q.** What about the Activity [6] of the same molecule?
**A.** 100%

**Q.** What about the Activity [7] of the same molecule?
**A.** 100%

**Q.** And the Activity [8]?
**A.** 76%

**Q.** And the Activity [9]?
**A.** 92%

**Q.** What about the Activity [10] of the same molecule?
**A.** 88%

**Q.** What about the Activity [11] of the same molecule?
**A.** 100%

**Q.** What about the Activity [12] of the same molecule?
**A.** 100%

**Q.** And the Activity [13]?
**A.** 68%

**Q.** And the Activity [14]?
**A.** 100%

**Q.** And the Activity [15]?
**A.** 100%

**Q.** What about the Activity [16] of the same molecule?
**A.** 98%

**Q.** What about the Activity [17] of the same molecule?
**A.** 71%

**Q.** And the Activity [18]?
**A.** 100%

**Q.** And the Activity [19]?
**A.** 1%

**Q.** And the Activity [20]?
**A.** 100%

**Q.** And the Activity [21]?
**A.** 77%
